TDP2 inh = human TDP2 enzyme inhibitors, primary screen, biochemical, epi absorbance, recombinant enzyme. T5PNP hydrolysis, p-nitrophenol absorbance 415 nm. inhibition, % at 12.8 µM. Tyrosyl-DNA phosphodiesterase 2 (Homo sapiens), O95551. 0.34% of 370,000 active;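 active = inhibition above the mean of all tested compounds plus 3 SD, set per campaign, cut at about 25% in these data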;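 note: 0% = DMSO with enzyme and 100% = buffer with substrate but no TDP2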
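Test system: human TDP2 enzyme; Input: 120 nM TDP2 per well; Buffer or medium: Mg2+-containing Tris-HCl buffer, pH 7.5; Reagent: 5 mM T5PNP; Dosing: 12.8 µM single point, 1% DMSO; Incubation: reaction 2 h, 37 °C; Detection: p-Nitrophenol epi absorbance; Read-out: % inhibition relative to enzyme-containing and enzyme-free wells; Replicates: single well per compound.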
PAD4 inh = human PAD4 inhibitors, primary screen, biochemical, fluorescence polarization, 1536-well format. Protein-arginine deiminase type-4 (Homo sapiens), Q9UM07. recombinant PAD4, RCA probe fluorescence polarization. inhibition, % at 6.36 µM. 0.41% of 330,000 active. AID 485272, 2010;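 active = percent inhibition above a cutoff equal to the mean of all tested compounds plus 3 SD, cut at about 15% in these data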;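 note: 0% = PAD4 with RCA probe and DMSO and 100% = probe without PAD4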
CTSL1 counter = Fasciola hepatica cathepsin L1 inhibitors, primary screen, counter-screen for PFM18AAP inhibitor project, biochemical, QFRET, fluorogenic peptide substrate; 0.49% of 300,000 active; recombinant F. hepatica cathepsin L1, Z-Leu-Arg-MCA fluorescence; inhibition, % at 5.96 µM; AID 1906, 2009;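 active = inhibition above the mean of all tested compounds plus 3 SD, set per screening campaign, cut at about 17% in these data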;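 note: 0% = plate median of test compound wells and 100% = 1 µM Z-Phe-Ala-diazomethylketone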
PRMT1 inh = PRMT1 methyltransferase inhibitors, primary screen, biochemical, fluorescence polarization; Protein arginine N-methyltransferase 1 (Homo sapiens), Q99873; recombinant PRMT1, activity-based probe fluorescence polarization; inhibition, % at 2.79 µM; 1.3% of 370,000 active; AID 652257, 2013;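 active = inhibition above about 21% made by adding two undisclosed values, limit read from the data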
GSTO1 inh = inhibitors of recombinant GSTO1, primary screen, counter-screen for RBBP9 inhibitor project, biochemical, fluorescence polarization | Glutathione S-transferase omega-1 (Homo sapiens), P78417 | activity-based probe fluorescence polarization | inhibition, % at 5.96 µM | 1.1% of 300,000 active;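 active = inhibition above the campaign mean inhibition plus 3 SD, cut at about 35% in these data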;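 note: 0% = GSTO1-1 with DMSO and 100% = wells lacking GSTO1-1 enzyme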
Target sequence (P78417 whole entry, looked up): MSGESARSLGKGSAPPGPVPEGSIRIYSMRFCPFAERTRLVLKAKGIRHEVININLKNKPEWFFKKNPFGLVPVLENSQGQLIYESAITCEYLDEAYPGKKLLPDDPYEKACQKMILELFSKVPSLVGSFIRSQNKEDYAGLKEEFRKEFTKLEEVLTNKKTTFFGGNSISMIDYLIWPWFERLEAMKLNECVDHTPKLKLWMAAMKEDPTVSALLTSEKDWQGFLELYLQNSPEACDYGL
PRMT1 confirm = PRMT1 methyltransferase inhibitors, confirmation, biochemical, fluorescence polarization, triplicate. shares compounds with PRMT1 inh. recombinant His-PRMT1, activity-based probe fluorescence polarization. inhibition, % at 2.79 µM. 42% of 3,300 active. AID 687036, 2013;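 active = mean inhibition across replicates above the hit cutoff derived for the earlier primary screen, cut at about 22% in these data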
* = called active by the depositor; x = not tested or not shown. Hits are enriched below; roughly 2.5% of the tested compounds scored in any of these assays.

SMILES	TDP2 inh	PAD4 inh	CTSL1 counter	PRMT1 inh	GSTO1 inh	PRMT1 confirm
O=C(CSc1ccc(-c2ccco2)nn1)Nc1ccc(F)cc1F	17	1	-1	34*	4	3
COC(=O)c1c(NC(=O)CN2C(=O)C(=O)N(CC(C)C)C2=O)sc2c1CCCCC2	-5	-2	-1	58*	9	8
CCN(CC)C(=O)CN1C(=O)C2CCCCN2C(=O)c2ccccc21 (centres undefined)	-5	x	x	2	x	x
Cc1ccc(NC(=S)NCC23C=CC(O2)C2C(=O)N(c4ccc(C)cc4)C(=O)C23)cc1 (centres undefined)	-9	-5	0	91*	1	50*
COc1cc2cc3c(N)c(C(=O)Nc4sc(C)c(C)c4C#N)sc3nc2cc1OC	-9	-20	3	27*	19	2
Nc1c(C(=O)c2ccc(Cl)cc2)sc2nsc(SCCN3CCOCC3)c12	-5	7	4	0	-1	x
O=C1CSc2ccc(C(=O)O)cc2N1	6	-3	1	0	8	x
O=C(c1ccc(-c2ccc([N+](=O)[O-])cc2)o1)N1CCCC(C(F)(F)F)C1 (centres undefined)	3	0	5	16	6	x
CCOC(=O)c1ccc(N=c2ssnc2Cl)cc1	-2	x	x	78*	x	89*
CCC[C@H]1[C@@H](OC(=O)NCc2cccc(C(F)(F)F)c2)CC[C@@]23CCCN2C(=O)CCC[C@@H]13	3	x	x	-6	x	x
c1ccc([C@H]2CN3C(=N2)Sc2ccccc23)cc1	-7	14	x	29*	x	20
O=C1CC(c2ccco2)CC(O)=C1C=Nc1cc(Cl)cc(Cl)c1 (centres undefined)	-4	-1	-1	28*	4	13
CCN1CCN(C(=S)c2ccc(Cl)cc2)CC1	-1	-3	-6	85*	-9	90*
Brc1ccc(C2=CSC3=NCCN23)cc1	-12	0	-1	30*	8	12
O=C(c1nnsc1S(=O)c1ccc(Cl)cc1)N1CCOCC1 (centres undefined)	0	x	x	54*	x	66*
CCN1CCN(C(=S)c2ccc(OC)cc2)CC1	3	-3	1	48*	11	37*
NC(=O)c1c(N)sc2c1CCCC2	4	-2	2	41*	7	29*
CCOC(=O)c1ccc(NC(=O)CSCc2ccco2)cc1	-4	-1	-1	82*	3	84*
CCOc1ccc(-n2c(SCC(=O)Nc3ccc(S(=O)(=O)Nc4nccs4)cc3)nnc2-c2ccncc2)cc1	0	x	x	-3	x	x
O=C(c1ccc(F)cc1Cl)N1CCCC(c2nc(-c3cccs3)no2)C1 (centres undefined)	-4	x	x	1	x	x
CC(=O)N1CCc2cc(S(=O)(=O)NCCC(=O)NCc3ccc(Cl)cc3)ccc21	-14	x	x	-3	x	x
CN(C)c1ccc(-c2nc3ncc(Cl)cc3[nH]2)cc1	-1	x	x	5	x	x
CCCCc1ccc(CC(=O)Nc2cc(S(=O)(=O)N3CCOCC3)ccc2O)cc1	9	-3	x	32*	x	13
O=[N+]([O-])c1ccc(O)c(C=Nc2cccc3ncccc23)c1	-14	-3	-2	0	5	x
S=c1[nH]nc(-c2cc(-c3ccco3)[nH]n2)n1-c1ccccc1Cl	0	-7	0	41*	27	12
O=C(O)CC1NC(=S)N(c2ccccc2)C1=O (centres undefined)	-1	-4	2	-1	3	x
COC(=O)C1=C(C)NC(=S)NC1c1ccc(-c2cc(Cl)ccc2Cl)o1 (centres undefined)	1	-1	6	70*	-5	19

Screens deposited in PubChem BioAssay by The Scripps Research Institute Molecular Screening Center.
